CHRM1 agonist: agonists of human M1 muscarinic receptor. activation, % at 3 µM. CHO-K1 hM1, Fluo-8 calcium fluorescence, agonist mode; 0% DMSO, 100% acetylcholine EC100. P11229. actives 0.33% (n = 360,000);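 active = activation above the run's mean compound activation plus 3 SD, cut at about 16% in these data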;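 also: peak over basal fluorescence ratio within a 140 s kinetic read after compound addition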
M1 antag: antagonists of human M1 muscarinic receptor. P11229. CHO-K1 hM1, Fluo-8 calcium fluorescence, ACh EC80 antagonist. inhibition, % at 3 µM. actives 1.3% (n = 360,000). AID 588852;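 active = percent inhibition above its own plate's cutoff, namely the mean of that plate's compound wells plus 3 SD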;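 also: peak over basal fluorescence ratio during 140 s after agonist addition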
CHRM5 PAM: potentiates acetylcholine response at human M5 receptor | actives 0.3% (n = 360,000) | activation, % at 3 µM | AID 624038 | CHO-K1 hM5, Fluo-8 calcium, ACh EC20 PAM; 0% = ACh EC20, 100% = ACh EC100 | P08912;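 active = activation above the run cutoff, the mean activation of all test compounds plus 3 SD, cut at about 18% in these data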
Target sequence (P08912 whole entry, looked up): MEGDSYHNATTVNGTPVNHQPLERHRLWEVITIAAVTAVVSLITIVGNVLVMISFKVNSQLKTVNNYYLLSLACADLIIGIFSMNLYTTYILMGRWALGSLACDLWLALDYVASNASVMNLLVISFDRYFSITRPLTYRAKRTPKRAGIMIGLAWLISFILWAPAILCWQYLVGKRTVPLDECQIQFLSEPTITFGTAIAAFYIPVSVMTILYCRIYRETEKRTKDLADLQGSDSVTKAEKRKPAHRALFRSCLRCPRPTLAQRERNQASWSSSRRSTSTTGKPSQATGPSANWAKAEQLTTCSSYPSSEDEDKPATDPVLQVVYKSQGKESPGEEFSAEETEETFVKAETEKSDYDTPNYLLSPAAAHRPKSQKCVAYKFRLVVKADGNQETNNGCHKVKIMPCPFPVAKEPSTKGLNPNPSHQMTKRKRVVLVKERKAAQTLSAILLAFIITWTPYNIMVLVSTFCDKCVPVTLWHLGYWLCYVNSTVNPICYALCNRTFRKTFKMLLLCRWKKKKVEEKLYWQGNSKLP
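system = human M5 receptor in CHO-K1 cells | compound = one concentration, 3 µM final (nominal) | schedule = Post-acetylcholine fluorescence recording 140 s | signal = Fluo-8 calcium dye fluorescence, kinetic read | benchmarks = low control EC20 acetylcholine (0%), high control EC100 acetylcholine (100%) | repeats = singlicate, one well per test compound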
CHRM1 PAM: potentiates human M1 receptor response to acetylcholine | CHO-K1 hM1, Fluo-8 calcium fluorescence, ACh EC20; 0% = ACh EC20, 100% = maximal ACh | AID 588819 | P11229 | activation, % at 3 µM | actives 0.088% (n = 360,000); in the data active = activation above about 19%, passing the limit was not always enough
M5 ag: agonists of human muscarinic M5 receptor (CHRM5); AID 624037; actives 0.19% (n = 360,000); activation, % at 3 µM; P08912; CHO-K1 hM5 cells, Fluo-8 calcium fluorescence; 0% DMSO wells, 100% maximal acetylcholine response;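 active = activation above the run's mean over test compounds plus 3 SD, cut at about 23% in these data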;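 also: signal is peak over basal fluorescence ratio across the kinetic read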
M5 antag: blocks acetylcholine activation of human M5 receptor. actives 0.59% (n = 360,000). inhibition, % at 3 µM. CHO-hM5 cells, Fluo-8 calcium fluorescence, ACh EC80;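 active = inhibition above a per-plate cutoff, the mean of that plate's test compounds plus 3 SD, cut at about 27% in these data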
Large screens that a line does not name were inactive. Hits are enriched below; roughly 2.1% of the tested compounds scored in any of these assays.

COc1ccc(CC(=O)NC(=S)Nc2cccc(CO)c2)cc1	CHRM1 agonist 28.8, M5 ag 31.1
Nc1nonc1-n1nnc(C(=O)N/N=C/c2ccc(F)cc2)c1-c1ccc2c(c1)OCO2	none
CCN1CCN(c2ccc(NC(=O)c3cccc(S(=O)(=O)N4CCCC4)c3)cc2)CC1	M1 antag 74.3, M5 antag 49.6
CCCCCOc1ccc(Br)cc1CSC(=N)N	M1 antag 24.1, M5 antag 31.9
COc1ccc(NC(=O)CSc2nnnn2C)c([N+](=O)[O-])c1	M5 antag 31.8
COc1ccc(N2CCN(C(=O)CN3C(=O)NC(C)(c4ccc5ccccc5c4)C3=O)CC2)cc1 (configuration not stated)	none
COc1cc([N+](=O)[O-])ccc1NC(=O)COC(=O)C1=NN(c2ccccc2)C(=O)CC1	none
C[C@@H]1CC=C[C@H]2[C@H]1C(=O)N(Cc1ccccc1)[C@H]2c1ccc2ccccc2c1	none
O=C(Nc1cccnc1)c1cc2cc(Br)ccc2o1	M1 antag 60
COc1ccc(C(=O)NCCc2nnc3ccc(SCC(=O)NCc4ccc(F)cc4)nn23)cc1	none
CC(C)(C)OC(=O)C[C@@H]1C/C=C\C[C@H](CC(=O)NCCO)C(=O)N[C@@H](Cc2ccccc2)COC1=O	none
CCOC(=O)N1CCN(C(=O)c2ccc(NS(=O)(=O)c3ccc(C)cc3)cc2)CC1	none
O=C(NNc1ccnc2cc(Cl)ccc12)C1CCCCC1	M1 antag 32, M5 antag 31
O=c1c(/C=C(\O)c2ccccc2)nc2ccccc2n1-c1ccccc1	CHRM1 agonist 21.7
O=C(COc1ccc(Br)cc1CNCCc1ccccc1)NCc1ccccc1	M1 antag 36
CC(=O)c1cccc(NC(=O)N[C@@H](CC(C)C)C(=O)O)c1	none
CCOC(=O)c1ccc(NC(=O)N2CCN(c3cccc(OC)c3)CC2)cc1	M1 antag 44
C#CC(=O)CC1(CN(Cc2ccccc2)C(=O)OC(C)(C)C)CCCCC1	M1 antag 34
Cc1[nH]nc2c1C(=O)CC(C)(C)C2	CHRM1 PAM 21
CN1C(C(=O)Nc2ccc(F)cc2F)=CC(c2ccco2)=NS1(=O)=O	none
CCn1nnnc1NCc1ccc(SC)cc1	none
CCOC(=O)C1=C(CN2CCOCC2)NC(=O)NC1c1cc(C)ccc1C (configuration not stated)	none
CCOc1ncccc1C(=O)Nc1ccc(-c2cn3ccsc3n2)cc1	none
COc1ccccc1C(CNC(=O)CN1C(=O)NC(C)(c2ccc3ccccc3c2)C1=O)N1CCCC1 (configuration not stated)	M1 antag 65.2
COc1ccc(CCC(=O)Nc2cccc(S(=O)(=O)N3CCCCCC3)c2)cc1OC	none
CC(C)(C)c1ccc(S(=O)(=O)N2CCC(O)(c3ccc(Cl)cc3)CC2)cc1	M1 antag 70.9, M5 antag 30.3
COc1ccc(N2CC(C(=O)Nc3c4c(nn3-c3ccc(OC)cc3)CS(=O)(=O)C4)CC2=O)cc1 (configuration not stated)	CHRM1 PAM 26
CCOc1ccc(/C=N/NC(=O)CC(=O)NCc2ccccc2)cc1	CHRM5 PAM 28
O=S(=O)(NC1CCN(Cc2ccccc2)CC1)c1ccc2ccccc2c1	none
CCOc1ccccc1N(CC(=O)N1CCC(C)CC1)S(=O)(=O)c1ccc(C)cc1	M1 antag 31.8
CC(=O)NCC(=O)OCC(=O)Nc1ccc(C(C)=O)cc1	none
CCCCCCCC/C=C\CCCCCCCC(=O)NCCO	none
NC(=O)c1ccc[n+]([C@H]2O[C@@H](COP(=O)([O-])OP(=O)(O)OC[C@H]3O[C@@H](n4cnc5c(N)ncnc54)[C@H](O)[C@@H]3O)[C@H](O)[C@@H]2O)c1	CHRM1 agonist 27.4, M5 ag 24.9
COc1ccc(CC(N)c2csc(Nc3nc(C)cnc3C)n2)cc1 (configuration not stated)	none
Cc1cc(C)n(-c2ccc([N+](=O)[O-])cc2)n1	none
O[Si](CCCN1CCCCC1)(c1ccc(F)cc1)C1CCCCC1 (configuration not stated)	M1 antag 97, M5 antag 74
COC(=O)c1cc2occc2n1Cc1nc(-c2ccccc2F)oc1C	M1 antag 53.2
Cc1ccc(C)c(NC(=O)Cn2nc(C(F)(F)F)cc2C2CC2)c1	CHRM1 PAM 26.0
CN1CCN(C(=O)/C(=C/c2ccccc2)c2ccccc2)CC1	M1 antag 98.5, M5 antag 27.6
COc1cccc(CC2(CO)CCCN(Cc3cn[nH]c3-c3ccc(F)cc3)C2)c1 (configuration not stated)	none
O=C(O)c1ccccc1-c1nc2ccccc2n1-c1ccccc1	none
CCN1CCN(c2c(/C=C3\SC(=S)N(Cc4ccco4)C3=O)c(C)c(C#N)c(=O)n2C)CC1	M5 ag 57.4
OC1(c2ccc(Cl)cc2)CCN(Cc2c[nH]c3ccccc23)CC1	CHRM1 agonist 22.3
CSCCC(NS(=O)(=O)c1ccc2c(c1)OCCO2)C(=O)N(C)Cc1ccc(C)cc1 (configuration not stated)	none
O=C(c1ccccc1)c1c2c(cc3sc4ccccc4[n+]13)-c1cccc3cccc-2c13	CHRM1 agonist 34.3, M1 antag 45.5
O=C(/C=C/c1ccccc1)NC(=S)Nc1ccccc1C(=O)NC1CCCCC1	none
CCc1ccc(N=C2NC(=O)/C(=C/c3cc(OC)c(O)c(OC)c3)S2)cc1	M5 ag 24
NC(=O)c1cc(NC(=O)c2cc(Br)c(Br)s2)cc(C(N)=O)c1	none
CCN1CCN(C(=O)c2cc3cc(Cl)ccc3[nH]2)CC1	none
CC(=O)NCCNC(=O)C1(C)Cc2c(-c3cccc(C(N)=O)c3)ccnc2O1 (configuration not stated)	none
CC(=O)Nc1ccc(NC(=O)C(C)Sc2nnc(-c3ccc4c(c3)OCO4)o2)cc1 (configuration not stated)	none
CC(C)Oc1ccc(CNC(=O)CC(c2ccccc2)c2cc(Cl)ccc2O)cc1 (configuration not stated)	none
COc1ccc(NC(=O)NNS(=O)(=O)c2ccc(OC)c(OC)c2)c(OC)c1	CHRM5 PAM 18.2
CCCCCCCCCC[N+](C)(C)CC/C=C1/c2ccccc2Sc2ccc(Cl)cc21	M1 antag 82.5, M5 antag 60.0
Cc1ccc2c(Cl)cc(Cl)c(OCC(=O)NCCc3ccccn3)c2n1	none
COc1ccccc1N1CCN(CC(=O)c2c[nH]c3ccccc23)CC1	none
Cc1ncc(CN2CCCC(C(=O)Nc3ccc(-c4cscn4)cc3)C2)cn1 (configuration not stated)	none

Screening results deposited in PubChem by The Scripps Research Institute Molecular Screening Center.
